Laboratory results: PMC12679438 (RSC Advances, 2025)
pIC50: −log10 of the molar value. Read-outs that look alike come from different tables or passages of the source.

What was measured:
[1] = test system: A549; test: MTS cytotoxicity assay, 72 h, A549; type: cell-based, human; conditions: Homo sapiens, A549, 72 h, read-out: IC50 A549
In short: (§1)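 Human lines were kept at 37 °C, 5% CO2 in recommended medium plus 10% FCS, penicillin–streptomycin, 2 mM glutamine, 1 mM bicarbonate, 1 mM pyruvate and 20 mM HEPES, and were mycoplasma-tested biweekly. Cells were exposed to test compound for 72 h on a robotic screening platform, then read by MTS. DMSO-treated cells were the negative control. IC50 came from dose–response curves, mean of ≥6 replicates.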

[2] = test system: HCT116; test: MTS cytotoxicity assay, 72 h, HCT116; type: cell-based, human; conditions: Homo sapiens, HCT-116, 72 h, read-out: IC50 HCT116
In short: as §1

[3] = test system: HCT116-p53; test: MTS cytotoxicity assay, 72 h, HCT116-p53; type: cell-based, human; conditions: Homo sapiens, read-out: IC50 HCT116-p53
In short: as §1

[4] = test system: U2OS; test: MTS cytotoxicity assay, 72 h, U2OS; type: cell-based, human; conditions: Homo sapiens, U2OS, read-out: IC50 U2OS
In short: as §1

[5] = test system: RAMOS; test: MTS cytotoxicity assay, 72 h, RAMOS; type: cell-based, human; conditions: Homo sapiens, Ramos, read-out: IC50 RAMOS
In short: as §1

[6] = test system: K562; test: MTS cytotoxicity assay, 72 h, K562; type: cell-based, human; conditions: Homo sapiens, K562, 72 h, read-out: IC50 K562
In short: as §1

[7] = test system: Jurkat; test: MTS cytotoxicity assay, 72 h, Jurkat; type: cell-based, human; conditions: Homo sapiens, Jurkat, read-out: IC50 Jurkat
In short: as §1

[8] = test system: CCRF-CEM; test: MTS cytotoxicity assay, 72 h, CCRF-CEM; type: cell-based, human; conditions: Homo sapiens, CCRF-CEM, read-out: IC50 CCRF-CEM
In short: as §1

[9] = test system: BJ; test: MTS cytotoxicity assay, 72 h, BJ fibroblasts; type: cell-based, human; conditions: Homo sapiens, BJ, read-out: IC50 BJ
In short: as §1

[10] = test system: MRC-5; test: MTS cytotoxicity assay, 72 h, MRC-5 fibroblasts; type: cell-based, human; conditions: Homo sapiens, MRC5, 72 h, read-out: IC50 MRC-5
In short: as §1

[11] = test system: panel of human cell lines; test: MTS cytotoxicity assay, statements over groups of cell lines of the panel; type: cell-based; conditions: for pIC50: Homo sapiens; for IC50 / cytotoxicity in fibroblast cells: non-cancerous fibroblasts (BJ, MRC-5), stated together in the text
In short: as §1

[12] = 72 h, read-out: IC50 across all tested cell lines

Row | SMILES | pIC50 [1] | pIC50 [2] | pIC50 [3] | pIC50 [4] | pIC50 [5] | pIC50 [6] | pIC50 [7] | pIC50 [8] | pIC50 [9] | pIC50 [10] | pIC50 [11, 12] | pIC50 ([11]; read-out: IC50 across multiple cancer lines) | IC50 / cytotoxicity in fibroblast cells [11]
1 | O=C(NCC(F)(F)F)C1CN(c2cc(-c3cccc(F)c3)n[nH]c2=O)C1 [Compound 36, 1-(6-(3-fluorophenyl)-3-oxo-2,3-dihydropyridazin-4-yl)-N-(2,2,2-trifluoroethyl)azetidine-3-carboxamide] | < 4.30 | < 4.30 | < 4.30 | < 4.30 | < 4.30 | < 4.30 | < 4.30 | < 4.30 | < 4.30 | < 4.30 | < 4.30 |  | 
2 | O=C(NCc1ccco1)C1CN(c2cc(-c3cccc(F)c3)n[nH]c2=O)C1 [Compound 19, 1-(6-(3-fluorophenyl)-3-oxo-2,3-dihydropyridazin-4-yl)-N-(furan-2-ylmethyl)azetidine-3-carboxamide] | < 4.30 | < 4.30 | < 4.30 | < 4.30 | 4.79 | < 4.30 | 4.60 | < 4.30 | < 4.30 | < 4.30 |  |  | 
3 | O=C(Nc1ccccc1)C1CN(c2cc(-c3ccc(Cl)cc3)n[nH]c2=O)C1 [Compound 11, 1-(6-(4-chlorophenyl)-3-oxo-2,3-dihydropyridazin-4-yl)-N-phenylazetidine-3-carboxamide] | 4.49 | 4.41 | 4.42 | 4.57 | 4.98 | < 4.30 | 4.48 | 4.64 | 4.47 | 4.59 |  | 4.43 to 4.74 | 
4 | O=C(C1CN(c2cc(-c3ccccc3)n[nH]c2=O)C1)N1CCN(c2ccccc2)CC1 [Compound 29, 6-phenyl-4-(3-(4-phenylpiperazine-1-carbonyl)azetidin-1-yl)pyridazin-3(2H)-one] | < 4.30 | < 4.30 | < 4.30 | < 4.30 | < 4.30 | < 4.30 | < 4.30 | < 4.30 | < 4.30 | < 4.30 |  |  | 
5 | O=C(NCC(F)(F)F)C1CN(c2cc(-c3ccc(F)cc3F)n[nH]c2=O)C1 [Compound 39, 1-(6-(2,4-difluorophenyl)-3-oxo-2,3-dihydropyridazin-4-yl)-N-(2,2,2-trifluoroethyl)azetidine-3-carboxamide] | < 4.30 | < 4.30 | < 4.30 | < 4.30 | < 4.30 | < 4.30 | < 4.30 | 4.57 | < 4.30 | < 4.30 |  |  | No significant cytotoxicity
6 | O=C(Nc1ccccc1)C1CN(c2cc(-c3ccccc3)n[nH]c2=O)C1 [Compound 8, 1-(3-oxo-6-phenyl-2,3-dihydropyridazin-4-yl)-N-phenylazetidine-3-carboxamide] | < 4.30 | < 4.30 | < 4.30 | < 4.30 | < 4.30 | < 4.30 | < 4.30 | < 4.30 | < 4.30 | < 4.30 | < 4.30 |  | 
7 | O=C(C1CN(c2cc(-c3ccncc3)n[nH]c2=O)C1)N1CCN(c2ccccc2)CC1 [Compound 28, 4-(3-(4-phenylpiperazine-1-carbonyl)azetidin-1-yl)-6-(pyridin-4-yl)pyridazin-3(2H)-one] | < 4.30 | < 4.30 | < 4.30 | < 4.30 | < 4.30 | < 4.30 | < 4.30 | < 4.30 | < 4.30 | < 4.30 |  |  | 
8 | COc1ccc(-c2cc(N3CC(C(=O)NCc4ccco4)C3)c(=O)[nH]n2)cc1 [Compound 20, N-(furan-2-ylmethyl)-1-(6-(4-methoxyphenyl)-3-oxo-2,3-dihydropyridazin-4-yl)azetidine-3-carboxamide] | < 4.30 | < 4.30 | < 4.30 | < 4.30 | 4.71 | 4.41 | 4.61 | < 4.30 | < 4.30 | < 4.30 |  |  | 
9 | O=C(NCC(F)(F)F)C1CN(c2cc(-c3ccccc3)n[nH]c2=O)C1 [Compound 35, 1-(3-oxo-6-phenyl-2,3-dihydropyridazin-4-yl)-N-(2,2,2-trifluoroethyl)azetidine-3-carboxamide] | < 4.30 | < 4.30 | < 4.30 | < 4.30 | < 4.30 | < 4.30 | < 4.30 | < 4.30 | < 4.30 | < 4.30 | < 4.30 |  | 
10 | O=C(NCc1ccco1)C1CN(c2cc(-c3ccccc3)n[nH]c2=O)C1 [Compound 18, N-(furan-2-ylmethyl)-1-(3-oxo-6-phenyl-2,3-dihydropyridazin-4-yl)azetidine-3-carboxamide] | < 4.30 | < 4.30 | < 4.30 | < 4.30 | 4.39 | 4.52 | 4.72 | 4.52 | < 4.30 | < 4.30 |  |  | 
11 | COC(=O)c1cncc(-c2cc(N3CC(C(=O)NCc4ccco4)C3)c(=O)[nH]n2)c1 [Compound 23, methyl 5-(5-(3-((furan-2-ylmethyl)carbamoyl)azetidin-1-yl)-6-oxo-1,6-dihydropyridazin-3-yl)nicotinate] | 4.38 | 5.05 | 4.90 | 4.77 | 5.26 | 5.13 | 5.29 | 5.29 | < 4.30 | < 4.30 |  |  | 
12 | O=C(NCC(F)(F)F)C1CN(c2cc(-c3ccc(Cl)cc3)n[nH]c2=O)C1 [Compound 38, 1-(6-(4-chlorophenyl)-3-oxo-2,3-dihydropyridazin-4-yl)-N-(2,2,2-trifluoroethyl)azetidine-3-carboxamide] | < 4.30 | < 4.30 | < 4.30 | < 4.30 | < 4.30 | < 4.30 | 4.35 | 4.52 | < 4.30 | < 4.30 |  |  | No significant cytotoxicity
13 | O=C(NCc1ccco1)C1CN(c2cc(-c3ccncc3)n[nH]c2=O)C1 [Compound 17, N-(furan-2-ylmethyl)-1-(3-oxo-6-(pyridin-4-yl)-2,3-dihydropyridazin-4-yl)azetidine-3-carboxamide] | < 4.30 | < 4.30 | < 4.30 | < 4.30 | < 4.30 | < 4.30 | < 4.30 | < 4.30 | < 4.30 | < 4.30 | < 4.30 |  | 
14 | COc1ccc(-c2cc(N3CC(C(=O)Nc4ccccc4)C3)c(=O)[nH]n2)cc1 [Compound 10, 1-(6-(4-methoxyphenyl)-3-oxo-2,3-dihydropyridazin-4-yl)-N-phenylazetidine-3-carboxamide] | < 4.30 | < 4.30 | < 4.30 | < 4.30 | 4.96 | < 4.30 | 4.39 | 4.68 | < 4.30 | < 4.30 |  |  | 
15 | O=C(NCC(F)(F)F)C1CN(c2cc(-c3ccncc3)n[nH]c2=O)C1 [Compound 34, 1-(3-oxo-6-(pyridin-4-yl)-2,3-dihydropyridazin-4-yl)-N-(2,2,2-trifluoroethyl)azetidine-3-carboxamide] | < 4.30 | < 4.30 | < 4.30 | < 4.30 | < 4.30 | < 4.30 | < 4.30 | < 4.30 | < 4.30 | < 4.30 | < 4.30 |  | 
16 | O=C(NCc1ccco1)C1CN(c2cc(-c3ccc(Cl)cc3)n[nH]c2=O)C1 [Compound 21, 1-(6-(4-chlorophenyl)-3-oxo-2,3-dihydropyridazin-4-yl)-N-(furan-2-ylmethyl)azetidine-3-carboxamide] | < 4.30 | < 4.30 | < 4.30 | < 4.30 | 4.43 | < 4.30 | 4.52 | < 4.30 | < 4.30 | < 4.30 |  |  | 
17 | O=C(c1ccncc1)C1CN(c2cc(-c3ccncc3)n[nH]c2=O)C1 [Compound 46, 4-(3-isonicotinoylazetidin-1-yl)-6-(pyridin-4-yl)pyridazin-3(2H)-one] | < 4.30 | < 4.30 | < 4.30 | < 4.30 | < 4.30 | < 4.30 | 4.44 | 4.54 | < 4.30 | < 4.30 |  |  | 
